# Laboratory results from ChEMBL document CHEMBL1629583, “Establishment of in vitro susceptibility testing methodologies and comparative activities of piperacillin in combination with the penem {beta}-lactamase inhibitor BLI-489” (2009).
# How the values were obtained:
# Format in all cases: functional
# [1] = tested on: Pseudomonas aeruginosa; assay: Antimicrobial activity against Pseudomonas aeruginosa clinical isolate after 18 to 22 hrs by broth microdilution method in presence of beta-lactamase inhibitor Tazobactam
# Procedure, shortened: (§1)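 Piperacillin-tazobactam was tested by CLSI broth microdilution in Mueller-Hinton II broth against clinical isolates. Inoculum was 10^5 CFU/ml, with 18 to 22 h incubation at 35°C in ambient air. MIC was read as the lowest concentration completely inhibiting visible growth.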
# [2] = tested on: Haemophilus parainfluenzae; assay: Antimicrobial activity against Haemophilus parainfluenzae clinical isolate after 18 to 22 hrs by broth microdilution method in presence of beta-lactamase inhibitor Tazobactam
# Procedure, shortened: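 […] was used for CLSI broth microdilution with piperacillin-tazobactam. Inoculum was 10^5 CFU/ml, incubated 18 to 22 h at 35°C in ambient air. MIC was the lowest concentration with no growth visible to the unaided eye.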
# [3] = tested on: Moraxella catarrhalis; assay: Antimicrobial activity against Moraxella catarrhalis clinical isolate after 18 to 22 hrs by broth microdilution method in presence of beta-lactamase inhibitor Tazobactam; procedure, shortened: as §1
# [4] = tested on: Staphylococcus epidermidis; assay: Antimicrobial activity against methicillin-susceptible Staphylococcus epidermidis clinical isolate after 18 to 22 hrs by broth microdilution method in presence of beta-lactamase inhibitor Tazobactam
# Procedure, shortened: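 CLSI broth microdilution of piperacillin-tazobactam in Mueller-Hinton II broth with serial dilutions. Inoculum was 10^5 CFU/ml. Incubation was 18 to 22 h at 35°C in ambient air. MIC was read as the lowest concentration giving complete inhibition of growth visible to the unaided eye.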
# [5] = tested on: Enterococcus faecium; assay: Antimicrobial activity against Enterococcus faecium clinical isolate after 18 to 22 hrs by broth microdilution method in presence of beta-lactamase inhibitor BLI-489
# Procedure, shortened: (§2)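 CLSI broth microdilution in Mueller-Hinton II broth. Serial dilutions of piperacillin were tested with BLI-489 held at a constant 4 μg/ml. Inoculum was 10^5 CFU/ml. Plates were incubated 18 to 22 h at 35°C in ambient air. MIC was the lowest concentration giving complete growth inhibition by unaided eye.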
# [6] = tested on: Enterococcus faecium; assay: Antimicrobial activity against vancomycin-resistant Enterococcus faecium clinical isolate after 18 to 22 hrs by broth microdilution method in presence of beta-lactamase inhibitor Tazobactam
# Procedure, shortened: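 CLSI broth microdilution in Mueller-Hinton II broth. Antibiotic in serial dilution with the β-lactamase inhibitor held at a constant 4 μg/ml. Inoculum 10^5 CFU/ml. Incubated 18 to 22 h at 35°C in ambient air.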
# [7] = tested on: Streptococcus agalactiae; assay: Antimicrobial activity against Streptococcus agalactiae clinical isolate after 18 to 22 hrs by broth microdilution method in presence of beta-lactamase inhibitor Tazobactam
# Procedure, shortened: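 Streptococcal isolates were tested with piperacillin-tazobactam by CLSI broth microdilution in Mueller-Hinton II broth supplemented with 5% lysed horse blood. Inoculum was 10^5 CFU/ml, incubated 18 to 22 h at 35°C in ambient air. Visual endpoint: lowest concentration with complete inhibition.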
# [8] = tested on: Bacteroides fragilis; assay: Antimicrobial activity against Bacteroides fragilis clinical isolate after 18 to 22 hrs by broth microdilution method in presence of beta-lactamase inhibitor Tazobactam
# [9] = tested on: Bacteroides thetaiotaomicron; assay: Antimicrobial activity against Bacteroides thetaiotaomicron clinical isolate after 18 to 22 hrs by broth microdilution method in presence of beta-lactamase inhibitor Tazobactam
# [10] = tested on: Peptostreptococcus anaerobius; assay: Antimicrobial activity against Peptostreptococcus anaerobius clinical isolate after 18 to 22 hrs by broth microdilution method
# [11] = tested on: Enterococcus casseliflavus; assay: Antimicrobial activity against Enterococcus casseliflavus clinical isolate after 18 to 22 hrs by broth microdilution method in presence of beta-lactamase inhibitor Tazobactam
# Procedure, shortened: (§3)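 Piperacillin-tazobactam was tested on recent clinical isolates by CLSI broth microdilution in Mueller-Hinton II broth, with tazobactam at constant 4 μg/ml. Wells held 10^5 CFU/ml and were incubated 18 to 22 h at 35°C in ambient air. MIC was the lowest concentration with no growth visible to the unaided eye.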
# [12] = tested on: Escherichia coli; assay: Antimicrobial activity against class A extended spectrum beta-lactamase- producing Escherichia coli clinical isolate after 18 to 22 hrs by broth microdilution method in presence of beta-lactamase inhibitor BLI-489
# Procedure, shortened: (§4)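 Piperacillin serially diluted with BLI-489 held at a constant 4 μg/ml, by CLSI broth microdilution in Mueller-Hinton II broth. Inoculum was 10^5 CFU/ml. Plates were incubated 18 to 22 h at 35°C in ambient air. MIC was the lowest concentration completely inhibiting growth seen by the unaided eye.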
# [13] = tested on: Enterobacter cloacae; assay: Antimicrobial activity against Enterobacter cloacae clinical isolate after 18 to 22 hrs by broth microdilution method in presence of beta-lactamase inhibitor Tazobactam; procedure, shortened: as §3
# [14] = tested on: Escherichia coli; assay: Antimicrobial activity against Escherichia coli clinical isolate after 18 to 22 hrs by broth microdilution method in presence of beta-lactamase inhibitor Tazobactam
# [15] = tested on: Klebsiella pneumoniae; assay: Antimicrobial activity against class A extended spectrum beta-lactamase- producing Klebsiella pneumoniae clinical isolate after 18 to 22 hrs by broth microdilution method in presence of beta-lactamase inhibitor BLI-489; procedure, shortened: as §4
# [16] = tested on: Klebsiella oxytoca; assay: Antimicrobial activity against Klebsiella oxytoca clinical isolate after 18 to 22 hrs by broth microdilution method in presence of beta-lactamase inhibitor BLI-489; procedure, shortened: as §2
# [17] = tested on: Serratia marcescens; assay: Antimicrobial activity against Serratia marcescens clinical isolate after 18 to 22 hrs by broth microdilution method in presence of beta-lactamase inhibitor Tazobactam; procedure, shortened: as §1
# [18] = tested on: Proteus vulgaris; assay: Antimicrobial activity against Proteus vulgaris clinical isolate after 18 to 22 hrs by broth microdilution method in presence of beta-lactamase inhibitor BLI-489; procedure, shortened: as §2
# [19] = tested on: Providencia stuartii; assay: Antimicrobial activity against Providencia stuartii clinical isolate after 18 to 22 hrs by broth microdilution method in presence of beta-lactamase inhibitor BLI-489; procedure, shortened: as §2
# [20] = tested on: Acinetobacter calcoaceticus; assay: Antimicrobial activity against Acinetobacter calcoaceticus clinical isolate after 18 to 22 hrs by broth microdilution method in presence of beta-lactamase inhibitor BLI-489
# Procedure, shortened: (§5)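 CLSI broth microdilution in Mueller-Hinton II broth. Piperacillin serial dilutions were combined with BLI-489 held constant at 4 μg/ml. Inoculum was 10^5 CFU/ml. Plates were incubated 18 to 22 h at 35°C in ambient air. MIC was the lowest concentration completely inhibiting growth seen by the unaided eye. Piperacillin-tazobactam interpretive criteria were applied.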
# [21] = tested on: Acinetobacter junii; assay: Antimicrobial activity against Acinetobacter junii clinical isolate after 18 to 22 hrs by broth microdilution method in presence of beta-lactamase inhibitor Tazobactam; procedure, shortened: as §3
# [22] = tested on: Acinetobacter junii; assay: Antimicrobial activity against Acinetobacter junii clinical isolate after 18 to 22 hrs by broth microdilution method in presence of beta-lactamase inhibitor BLI-489; procedure, shortened: as §5
structure (smiles),measurement,setting,value
CCN1CCN(C(=O)N[C@@H](C(=O)N[C@@H]2C(=O)N3[C@@H]2SC(C)(C)[C@@H]3C(=O)O)c2ccccc2)C(=O)C1=O [PIPERACILLIN],MIC50,[1],16 µg/mL
same,MIC90,[1],> 128 µg/mL
same,MIC50,[2],0.06 µg/mL
same,MIC90,[2],0.25 µg/mL
same,MIC,[3],≤ 0.004 µg/mL
same,MIC50,[3],≤ 0.004 µg/mL
same,MIC90,[3],0.008 µg/mL
same,MIC50,[4],0.25 µg/mL
same,MIC90,[4],0.5 µg/mL
same,MIC50,[5],4 µg/mL
same,MIC90,[5],> 128 µg/mL
same,MIC,[6],> 128 µg/mL
same,MIC50,[6],> 128 µg/mL
same,MIC50,[7],0.12 µg/mL
same,MIC90,[7],0.25 µg/mL
same,MIC50,[8],0.06 µg/mL
same,MIC90,[8],0.25 µg/mL
same,MIC50,[9],4 µg/mL
same,MIC90,[9],8 µg/mL
same,MIC50,[10],0.06 µg/mL
same,MIC90,[10],0.06 µg/mL
same,MIC50,[11],4 µg/mL
same,MIC90,[11],16 µg/mL
same,MIC50,[12],64 µg/mL
same,MIC90,[12],128 µg/mL
same,MIC50,[13],2 µg/mL
same,MIC90,[13],> 128 µg/mL
same,MIC50,[14],2 µg/mL
same,MIC90,[14],2 µg/mL
same,MIC50,[15],16 µg/mL
same,MIC90,[15],32 µg/mL
same,MIC50,[16],2 µg/mL
same,MIC90,[16],8 µg/mL
same,MIC50,[17],2 µg/mL
same,MIC90,[17],64 µg/mL
same,MIC50,[18],0.5 µg/mL
same,MIC90,[18],1 µg/mL
same,MIC50,[19],1 µg/mL
same,MIC90,[19],8 µg/mL
same,MIC50,[20],> 128 µg/mL
same,MIC90,[20],> 128 µg/mL
same,MIC50,[21],≤ 0.12 µg/mL
same,MIC90,[21],32 µg/mL
same,MIC50,[22],4 µg/mL
same,MIC90,[22],16 µg/mL
